Test results: ChEMBL document CHEMBL1165947, “Synthesis and antitumor activity of 2,5-bis(3'-indolyl)-furans and 3,5-bis(3'-indolyl)-isoxazoles, nortopsentin analogues” (Bioorg Med Chem, 2010)
Values after ≈ are worked out from the molar mass of the structure shown.

Assays:
[1] = test system: HL-60(TB); experiment: Growth inhibition of human HL-60(TB) cells; format: functional
Outline: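 Values come from the NCI in vitro disease-oriented human tumour cell line screen, not from this lab's propidium iodide assay. GI50 is the concentration giving 50% inhibition of net cell growth, also reported as pGI50, the −log of that molar concentration.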

[2] = test system: HCT-15; experiment: Growth inhibition of human HCT15 cells; format: functional
[3] = test system: LNCaP; experiment: Cytotoxicity against human LNCAP cells after 4 days by modified propidium iodide staining-based fluorescence assay; format: functional, cell-based; details: 96 h
Outline: (§1)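 Cells cultured in RPMI 1640 with 10% fetal calf serum and 0.1 mg/mL gentamicin at 37 °C, 5% CO2. Cells from exponential cultures were trypsinized and plated at 4.000-20.000 cells/well by line. After 24 h recovery, compounds were added at five log-spaced concentrations (highest 100 μg/mL) for 4 days. Proliferation was read as DNA content with aqueous propidium iodide (7 μg/ml), fluorescence ex 530/em 620 nm. Points were run in triplicate.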

[4] = test system: UACC-257; experiment: Growth inhibition of human UACC257 cells; format: functional
Outline: (§2)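 Values come from the NCI in vitro disease-oriented human tumor cell screen. GI50 is the concentration giving 50% growth inhibition of tumor cells; pGI50 is its −log molar form.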

[5] = test system: T47D; experiment: Growth inhibition of human T47D cells; format: functional; outline: as §2
[6] = test system: NCI-H460; experiment: Cytotoxicity against human H460 cells after 4 days by modified propidium iodide staining-based fluorescence assay; format: functional, cell-based; details: NCI-H460, 96 h; outline: as §1
[7] = test system: HOP-92; experiment: Growth inhibition of human HOP92 cells; format: functional
[8] = test system: M14; experiment: Growth inhibition of human M14 cells; format: functional
[9] = test system: 786-0; experiment: Growth inhibition of human 786-0 cells; format: functional
[10] = Cytotoxicity against human 1752L cells after 4 days by modified propidium iodide staining-based fluorescence assay; format: functional, cell-based; details: 96 h; outline: as §1
[11] = test system: U-251; experiment: Growth inhibition of human U251 cells; format: functional; outline: as §2
[12] = test system: NCI-H460; experiment: Growth inhibition of human NCI-H460 cells; format: functional; outline: as §2
[13] = test system: SNB-75; experiment: Growth inhibition of human SNB75 cells; format: functional; outline: as §2
[14] = test system: Malme-3M; experiment: Growth inhibition of human MALME-3M cells; format: functional; outline: as §2
[15] = test system: CCRF-CEM; experiment: Growth inhibition of human CCRF-CEM cells; format: functional
[16] = test system: NCI-H226; experiment: Growth inhibition of human NCI-H226 cells; format: functional; outline: as §2
[17] = test system: OVCAR-3; experiment: Cytotoxicity against human OVCAR-3 cells after 4 days by modified propidium iodide staining-based fluorescence assay; format: functional, cell-based; details: OVCAR-3, 96 h; outline: as §1
[18] = test system: SK-MEL-28; experiment: Growth inhibition of human SK-MEL-28 cells; format: functional; outline: as §2
[19] = test system: NCI/ADR-RES; experiment: Growth inhibition of human NCI/ADR-RES cells; format: functional; outline: as §2
[20] = Growth inhibition of human Hs 578T cells; format: functional
[21] = test system: T-24; experiment: Cytotoxicity against human T24 cells after 4 days by modified propidium iodide staining-based fluorescence assay; format: functional, cell-based; details: T-24, 96 h; outline: as §1
[22] = test system: HT-29; experiment: Cytotoxicity against human HT-29 cells after 4 days by modified propidium iodide staining-based fluorescence assay; format: functional, cell-based; details: HT-29, 96 h; outline: as §1
[23] = test system: HT-29; experiment: Growth inhibition of human HT-29 cells; format: functional
[24] = test system: EKVX; experiment: Growth inhibition of human EKVX cells; format: functional
[25] = test system: SF-268; experiment: Cytotoxicity against human SF268 cells after 4 days by modified propidium iodide staining-based fluorescence assay; format: functional, cell-based; details: SF-268, 96 h; outline: as §1
[26] = test system: UACC-62; experiment: Growth inhibition of human UACC62 cells; format: functional; outline: as §2
[27] = test system: SW-620; experiment: Growth inhibition of human SW620 cells; format: functional; outline: as §2
[28] = test system: HOP-62; experiment: Growth inhibition of human HOP62 cells; format: functional
[29] = test system: OVCAR-4; experiment: Growth inhibition of human OVCAR4 cells; format: functional; outline: as §2
[30] = test system: MDA-MB-231; experiment: Growth inhibition of human MDA-MB-231 cells; format: functional; outline: as §2
[31] = test system: NCI-H522; experiment: Growth inhibition of human NCI-H522 cells; format: functional; outline: as §2
[32] = Cytotoxicity against human 1657L cells after 4 days by modified propidium iodide staining-based fluorescence assay; format: functional, cell-based; details: 96 h; outline: as §1
[33] = test system: A549; experiment: Growth inhibition of human A549 cells; format: functional
[34] = test system: SF-295; experiment: Growth inhibition of human SF295 cells; format: functional; outline: as §2
[35] = Cytotoxicity against human RXF 486L cells after 4 days by modified propidium iodide staining-based fluorescence assay; format: functional, cell-based; details: 96 h; outline: as §1
[36] = test system: A549; experiment: Cytotoxicity against human A549 cells after 4 days by modified propidium iodide staining-based fluorescence assay; format: functional, cell-based; details: A549, 96 h; outline: as §1
[37] = test system: OVCAR-3; experiment: Growth inhibition of human OVCAR-3 cells; format: functional; outline: as §2
[38] = test system: SK-MEL-2; experiment: Growth inhibition of human SK-MEL-2 cells; format: functional; outline: as §2
[39] = test system: MCF7; experiment: Cytotoxicity against human MCF7 cells after 4 days by modified propidium iodide staining-based fluorescence assay; format: functional, cell-based; details: MCF7, 96 h; outline: as §1
[40] = Cytotoxicity against human UXF 1138L cells after 4 days by modified propidium iodide staining-based fluorescence assay; format: functional, cell-based; details: 96 h; outline: as §1
[41] = Cytotoxicity against human MEXF 520L cells after 4 days by modified propidium iodide staining-based fluorescence assay; format: functional, cell-based; details: 96 h; outline: as §1
[42] = test system: UO-31; experiment: Growth inhibition of human UO31 cells; format: functional; outline: as §2

## COc1ccc2c(c1)c(-c1ccc(-c3cn(C)c4ccc(OC)cc34)o1)cn2C
[1]
  GI50: 1.98 µM
[2]
  GI50: 4.22 µM
[3]
  IC50: 28.2 µg/mL (≈ 73 µM)
[4]
  GI50: 27 µM
[5]
  GI50: 2.72 µM
[6]
  IC50: 22.2 µg/mL (≈ 57.4 µM)
[7]
  GI50: 1.03 µM
[8]
  GI50: 32.9 µM
[9]
  GI50: > 100 µM
[10]
  IC50: 77.4 µg/mL (≈ 200 µM)
[11]
  GI50: 3.66 µM
[12]
  GI50: 9.89 µM
[13]
  GI50: 13.6 µM
[14]
  GI50: 52.8 µM
[15]
  GI50: 6.46 µM
[16]
  GI50: 23.6 µM
[17]
  IC50: 4.2 µg/mL (≈ 10.9 µM)
[18]
  GI50: 14 µM
[19]
  GI50: 2.37 µM
[20]
  GI50: 5.11 µM
[21]
  IC50: > 100 µg/mL
[22]
  IC50: > 100 µg/mL
[23]
  GI50: 22 µM
[24]
  GI50: 5.48 µM
[25]
  IC50: 35.1 µg/mL (≈ 90.8 µM)
[26]
  GI50: 3.81 µM
[27]
  GI50: 4.55 µM
[28]
  GI50: > 100 µM
[29]
  GI50: 2.06 µM
[30]
  GI50: 4.2 µM
[31]
  GI50: 3.42 µM
[32]
  IC50: > 100 µg/mL
[33]
  GI50: 18.4 µM
[34]
  GI50: 13.4 µM
[35]
  IC50: > 100 µg/mL
[36]
  IC50: 9.6 µg/mL (≈ 24.8 µM)
[37]
  GI50: 8.51 µM
[38]
  GI50: 2.13 µM
[39]
  IC50: 6.2 µg/mL (≈ 16 µM)
[40]
  IC50: 13.7 µg/mL (≈ 35.5 µM)
[41]
  IC50: 6.4 µg/mL (≈ 16.6 µM)
[42]
  GI50: 3.6 µM
